Test results from publication PMC6203112 (International Journal of Chronic Obstructive Pulmonary …, 2018).

Assays:
[1] = Study 1 Part 2: repeat ascending dose; format: in vivo, human; settings: SDDPI; for CL/F / Racc / AUC(0-t): geometric mean (% CV); for AUC(0-t) / Tmax: human, plasma, inhaled; for AUC(0-t): AUC0–24 h; for Tmax: median (range)
How it was run: (§1)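 Blood was collected in lithium heparin, chilled on ice, and centrifuged at 2,000 ×g for 15 min at ~4°C. Plasma was stabilised with 1 M citric acid (100 µL per 1 mL plasma) and stored at ≤−65°C. After solid-phase extraction, samples were assayed by validated LC-MS/MS with heated electrospray and a deuterated internal standard (LLOQ 10 pg/mL). PK parameters were derived non-compartmentally.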

[2] = Study 2 Part 1: single ascending dose PK via MDDPI; format: in vivo; settings: human, plasma, inhaled
How it was run: as §1

[3] = Study 1 Part 2: adverse events after multiple OD doses via SDDPI; format: in vivo, human
How it was run: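 In Study 1 Part 2, healthy men were randomized to five parallel, dose-escalating cohorts. Each received test compound (100–1,600 µg) or matching placebo once daily for 7 days via a capsule-based single-dose dry-powder inhaler. AEs and investigator-assessed relation to study medication were recorded. Results are number (%) of subjects in the safety population (randomized, at least one dose).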

[4] = Safety assessments in both studies; format: in vivo, human
How it was run: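 Healthy non- or ex-smoking volunteers aged 18–55 (Study 1 men only; Study 2 men and women), randomized, double-blind, placebo-controlled, single centre. AEs were recorded with the investigator-judged relation to study drug. Haematology and blood chemistry were taken at baseline and end of dosing. Blood pressure, ECG and 24 h Holter were taken at regular intervals, and FEV1 was checked for post-dose bronchospasm.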

[5] = in humans; cited from earlier work
[6] = rats and ferrets, intratracheal administration at doses compatible with those used in humans; cited from earlier work
[7] = human liver; cited from earlier work
[8] = cited from earlier work
[9] = following both single and multiple doses

## CS(=O)(=O)Nc1ccc(C(=O)O[C@@H](Cc2c(Cl)c[n+]([O-])cc2Cl)c2ccc(OC(F)F)c(OCC3CC3)c2)cc1OCC1CC1 [CHF6001]
[1]; 100 µg OD, Day 7, N=7
  CL/F: 723 (41.1) mL/min
  Racc: 2.89 (16.6)
[1]; 300 µg OD, Day 7, N=8
  CL/F: 860 (44.7) mL/min
  Racc: 2.49 (31.8)
[1]; 600 µg OD, Day 7, N=9
  CL/F: 956 (28.2) mL/min
  Racc: 2.47 (20.2)
[1]; 1,200 µg OD, Day 7, N=9
  CL/F: 772 (26.6) mL/min
  Racc: 2.74 (28.2)
[1]; 1,600 µg OD, Day 7, N=6
  CL/F: 910 (17.0) mL/min
  Racc: 2.75 (16.5)
[1]; 100 ug, 100 µg OD, Day 1, N=7
  AUC(0-t): 0.796 ng·h/mL
  Tmax: 1.5 h
[1]; 100 ug, 100 µg OD, Day 7, N=7
  AUC(0-t): 2.3 ng·h/mL
  Tmax: 1 h
[1]; 300 ug, 300 µg OD, Day 1, N=8
  AUC(0-t): 2.34 ng·h/mL
  Tmax: 2 h
[1]; 300 ug, 300 µg OD, Day 7, N=8
  AUC(0-t): 5.82 ng·h/mL
  Tmax: 1 h
[1]; 600 ug, 600 µg OD, Day 1, N=9
  AUC(0-t): 4.24 ng·h/mL
  Tmax: 1.5 h
[1]; 600 ug, 600 µg OD, Day 7, N=9
  AUC(0-t): 10.5 ng·h/mL
  Tmax: 2 h
[2]
  Tmax: 3 h
[2]; 2400 µg
  AUC(0-t): 35.2 ng·h/mL
  Cmax: 1.23 ng/mL
  Tmax: 3 h
  half-life: 49.1 h
[2]; 4000 µg
  AUC(0-t): 75.8 ng·h/mL
  Cmax: 2.55 ng/mL
  Tmax: 3 h
  half-life: 44 h
[2]; 4800 µg
  AUC(0-t): 77.4 ng·h/mL
  Cmax: 2.72 ng/mL
  Tmax: 3 h
  half-life: 40 h
[3]; 100 µg OD 7 days, N=8
  AE considered related to study medication: 0 Number (%) of subjects
  AE leading to death: 0 Number (%) of subjects
  AE leading to withdrawal: 0 Number (%) of subjects
  At least one AE: 3 (37.5) Number (%) of subjects
  At least one SAE: 0 Number (%) of subjects
  Back pain (AE): 0 Number (%) of subjects
  Diarrhea (AE considered related to study medication): 0 Number (%) of subjects
  Flatulence (AE considered related to study medication): 0 Number (%) of subjects
  Headache (AE considered related to study medication): 0 Number (%) of subjects
  Headache (AE): 0 Number (%) of subjects
  Nausea (AE considered related to study medication): 0 Number (%) of subjects
  Parosmia (AE considered related to study medication): 0 Number (%) of subjects
  Severe AE: 0 Number (%) of subjects
[3]; 300 µg OD 7 days, N=8
  AE considered related to study medication: 0 Number (%) of subjects
  AE leading to death: 0 Number (%) of subjects
  AE leading to withdrawal: 0 Number (%) of subjects
  At least one AE: 2 (25.0) Number (%) of subjects
  At least one SAE: 0 Number (%) of subjects
  Back pain (AE): 0 Number (%) of subjects
  Diarrhea (AE considered related to study medication): 0 Number (%) of subjects
  Flatulence (AE considered related to study medication): 0 Number (%) of subjects
  Headache (AE considered related to study medication): 0 Number (%) of subjects
  Headache (AE): 0 Number (%) of subjects
  Nausea (AE considered related to study medication): 0 Number (%) of subjects
  Parosmia (AE considered related to study medication): 0 Number (%) of subjects
  Severe AE: 0 Number (%) of subjects
[3]; 600 µg OD 7 days, N=9
  AE considered related to study medication: 0 Number (%) of subjects
  AE leading to death: 0 Number (%) of subjects
  AE leading to withdrawal: 0 Number (%) of subjects
  At least one AE: 5 (55.6) Number (%) of subjects
  At least one SAE: 0 Number (%) of subjects
  Back pain (AE): 0 Number (%) of subjects
  Diarrhea (AE considered related to study medication): 0 Number (%) of subjects
  Flatulence (AE considered related to study medication): 0 Number (%) of subjects
  Headache (AE considered related to study medication): 0 Number (%) of subjects
  Headache (AE): 2 (22.2) Number (%) of subjects
  Nausea (AE considered related to study medication): 0 Number (%) of subjects
  Parosmia (AE considered related to study medication): 0 Number (%) of subjects
  Severe AE: 0 Number (%) of subjects
[3]; 1,200 µg OD 7 days, N=9
  AE considered related to study medication: 0 Number (%) of subjects
  AE leading to death: 0 Number (%) of subjects
  AE leading to withdrawal: 0 Number (%) of subjects
  At least one AE: 2 (22.2) Number (%) of subjects
  At least one SAE: 0 Number (%) of subjects
  Back pain (AE): 0 Number (%) of subjects
  Diarrhea (AE considered related to study medication): 0 Number (%) of subjects
  Flatulence (AE considered related to study medication): 0 Number (%) of subjects
  Headache (AE considered related to study medication): 0 Number (%) of subjects
  Headache (AE): 0 Number (%) of subjects
  Nausea (AE considered related to study medication): 0 Number (%) of subjects
  Parosmia (AE considered related to study medication): 0 Number (%) of subjects
  Severe AE: 0 Number (%) of subjects
[3]; 1,600 µg OD 7 days, N=7
  AE considered related to study medication: 0 Number (%) of subjects
  AE leading to death: 0 Number (%) of subjects
  AE leading to withdrawal: 0 Number (%) of subjects
  At least one AE: 3 (42.9) Number (%) of subjects
  At least one SAE: 0 Number (%) of subjects
  Back pain (AE): 0 Number (%) of subjects
  Diarrhea (AE considered related to study medication): 0 Number (%) of subjects
  Flatulence (AE considered related to study medication): 0 Number (%) of subjects
  Headache (AE considered related to study medication): 0 Number (%) of subjects
  Headache (AE): 0 Number (%) of subjects
  Nausea (AE considered related to study medication): 0 Number (%) of subjects
  Parosmia (AE considered related to study medication): 0 Number (%) of subjects
  Severe AE: 0 Number (%) of subjects
[4]; both studies
  mean laboratory values: within normal ranges
[4]; both studies, single and multiple doses
  post-dose decreases in FEV1 (bronchospasm): no clinically significant post-dose decreases
[4]; [9]
  mean ECG values: within the normal range
  mean systolic and diastolic blood pressure: within the normal range
[4]; following single doses in both studies
  nausea events: no nausea events
[4]; single or multiple dosing
  relationship between dose and occurrence of AEs or serious adverse events: no relationship
[5]
  plasma protein bound: > 99%
[6]
  emesis or nausea: no evidence of emesis or nausea
[7]
  metabolic stability: metabolically stable
[8]; after intratracheal administration
  systemic bioavailability: low systemic bioavailability
[8]; after oral administration
  bioavailability: very low bioavailability
[8]; following intravenous administration, predominantly via the fecal route
  elimination: rapidly eliminated
